Results published in ChEMBL document CHEMBL4673249, “Anticancer Effects of Honokiol via Mitochondrial Dysfunction Are Strongly Enhanced by the Mitochondria-Targeting Carrier Berberine” (J Med Chem, 2020).
pIC50: −log10 of the molar value. The source made the active and inactive calls. The rule behind the calls is not given here.

What was measured:
HepG2 [1] = experiment: Induction of mitochondrial dysfunction in human HepG2 cells assessed as […] at 1 to 4 uM after 24 hrs by JC-1 staining based flow cytometric analysis; type: functional, cell-based; details: dose 1-4 µM
HepG2 [2] = experiment: Antiproliferative activity against human HepG2 cells assessed as reduction in cell viability after 48 hrs by MTT assay; type: functional, cell-based; details: HepG2, 48 h
How it was run: (§1)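 Cell lines grown at 37 °C in 5% CO2: A2780, A549, HL7702 and PC3 in RPMI 1640; HT29 in McCoy's 5A; HepG2 and PANC-1 in DMEM; all media with 10% FBS and penicillin/streptomycin. Cells seeded and left overnight, then exposed to compound for 48 h. MTT (5 mg/mL solution) added for 4 h at 37 °C, formazan dissolved in DMSO, absorbance read at 570 nm. IC50 taken from viability; run in triplicate.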

HT-29 = experiment: Antiproliferative activity against human HT29 cells assessed as reduction in cell viability after 48 hrs by MTT assay; type: functional, cell-based; details: HT-29, 48 h; how it was run: as §1
PANC-1 [3] = experiment: Antiproliferative activity against human PANC1 cells assessed as reduction in cell viability after 48 hrs by MTT assay; type: functional, cell-based; details: PANC-1, 48 h; how it was run: as §1
HepG2 [4] = experiment: Induction of ROS generation in human HepG2 cells after 24 hrs by DCFH-DA staining based flow cytometric analysis; type: functional, cell-based
How it was run: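 HepG2 cells treated for the stated time, then loaded with 10 μM DCFH-DA in FBS-free medium for 30 min in the dark. Washed twice with PBS, trypsinized, pelleted at 1200 rpm for 5 min, resuspended in PBS and read by flow cytometry. Kit Rosup reagent served as positive agent.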

HepG2 [5] = experiment: Induction of autophagy in human HepG2 cells assessed as effect on LC3-2 protein expression at 3 uM after 24 hrs by Western blot analysis; type: functional, cell-based
How it was run: (§2)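 HepG2 cells lysed in RIPA on ice for 20 min; protein measured by BCA. Lysates run on 10% SDS-PAGE and transferred to PVDF. Membranes blocked in 5% nonfat milk/TBST for 2 h, incubated with primary antibodies overnight at 4 °C, then HRP secondary antibody; bands detected by ECL.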

HepG2 [6] = experiment: Induction of morphological changes in human HepG2 cells assessed as accumulation of vacuoles at 3 uM after 24 hrs in presence of 3-MA by microscopic method; type: functional, cell-based
How it was run: (§3)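 HepG2 cells given 3 μM compound for 24 h with chloroquine (10 μM) or 3-methyladenine (1 mM). Vacuolization and viability examined, viability by MTT.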

HepG2 [7] = experiment: Induction of morphological changes in human HepG2 cells assessed as accumulation of vacuoles at 3 uM after 24 hrs in presence of CQ by microscopic method; type: functional, cell-based; how it was run: as §3
HepG2 [8] = experiment: Induction of morphological changes in human HepG2 cells assessed as accumulation of vacuoles at 3 uM after 24 hrs in presence of Nec-1 by microscopic method; type: functional, cell-based
How it was run: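 HepG2 cells pretreated with necrostatin-1 (30 μM, 2 h), then exposed to 3 μM compound. Vacuoles imaged by optical microscopy after 24 h.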

HepG2 [9] = experiment: Induction of cell death in human HepG2 cells at 3 uM after 12 hrs in presence of Nec-1 by MTT assay; type: functional, cell-based
How it was run: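 HepG2 cells pretreated with Nec-1 (30 μM) for 2 h, then given 3 μM. Viability measured by MTT with absorbance read at 570 nm.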

HepG2 [10] = experiment: Induction of apoptosis in human HepG2 cells assessed as necrotic cells at 4 uM after 24 hrs in presence of z-VAD-fmk by annexin V/propidium iodide staining based flow cytometric analysis (reference value: 0.12%); type: functional
HepG2 [11] = experiment: Induction of apoptosis in human HepG2 cells assessed as late apoptotic cells at 4 uM after 24 hrs in presence of z-VAD-fmk by annexin V/propidium iodide staining based flow cytometric analysis (reference value: 6.21%); type: functional
HepG2 [12] = experiment: Induction of apoptosis in human HepG2 cells assessed as necrotic cells at 2 uM after 24 hrs by annexin V/propidium iodide staining based flow cytometric analysis (reference value: 0.11%); type: functional
HepG2 [13] = experiment: Induction of apoptosis in human HepG2 cells assessed as late apoptotic cells at 2 uM after 24 hrs by annexin V/propidium iodide staining based flow cytometric analysis (reference value: 3.22%); type: functional
HepG2 [14] = experiment: Induction of apoptosis in human HepG2 cells assessed as late apoptotic cells at 1 uM after 24 hrs by annexin V/propidium iodide staining based flow cytometric analysis (reference value: 3.22%); type: functional
HepG2 [15] = experiment: Induction of apoptosis in human HepG2 cells assessed as early apoptotic cells at 2 uM after 24 hrs by annexin V/propidium iodide staining based flow cytometric analysis (reference value: 1.29%); type: functional
HepG2 [16] = experiment: Induction of apoptosis in human HepG2 cells assessed as viable cells at 1 uM after 24 hrs by annexin V/propidium iodide staining based flow cytometric analysis (reference value: 95.3%); type: functional; details: read-out: Activity
HepG2 [17] = experiment: Induction of apoptosis in human HepG2 cells assessed as increase in cleaved-caspase 9 protein expression at 1 to 4 uM after 24 hrs by Western blot analysis; type: functional, cell-based; details: dose 1-4 µM; how it was run: as §2
HepG2 [18] = experiment: Induction of apoptosis in human HepG2 cells assessed as increase in cleaved-caspase 3 protein expression at 1 to 4 uM after 24 hrs by Western blot analysis; type: functional, cell-based; details: dose 1-4 µM; how it was run: as §2
[19] = Ratio of HN drug uptake to test compound drug uptake in human HepG2 cells mitochondria at 5 uM after 12 hrs by HPLC analysis; type: ADME; details: hepg2, 12 h
How it was run: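 HepG2 cells treated with 5 μM compound or honokiol for 12 h. Mitochondria isolated with a kit by centrifugation at 600g then 11000g, 4 °C, 10 min each. Whole-cell and mitochondrial drug measured by HPLC on a C18 column, methanol-0.1% acetic acid (80:20), at 265 nm (derivative) and 210 nm (honokiol). Run thrice.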

PC-3 = experiment: Induction of morphological changes in human PC3 cells assessed as accumulation of cytoplasmic vacuoles at 4 uM after 24 hrs by optical microscopic method; type: functional, cell-based
How it was run: (§4)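 Cells grown at 37 °C, 5% CO2 in media with 10% FBS and penicillin/streptomycin, then treated with compound. Cytoplasmic vacuoles judged by optical microscopy. Time course at 4 μM, or 10 h exposure across increasing concentrations.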

PANC-1 [20] = experiment: Induction of morphological changes in human PANC-1 cells assessed as accumulation of cytoplasmic vacuoles at 4 uM after 24 hrs by optical microscopic method; type: functional, cell-based; how it was run: as §4
A549 = experiment: Induction of morphological changes in human A549 cells assessed as accumulation of cytoplasmic vacuoles at 4 uM after 24 hrs by optical microscopic method; type: functional, cell-based
A2780 = experiment: Induction of morphological changes in human A2780 cells assessed as accumulation of cytoplasmic vacuoles at 4 uM after 24 hrs by optical microscopic method; type: functional, cell-based
HepG2 [21] = experiment: Induction of mitochondrial morphological changes in human HepG2 cells assessed as dilation of mitochondria at 3 uM measured after 12 hrs by MitoTracker red CMXRos by confocal microscopic method; type: functional, cell-based
How it was run: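 HepG2 cells stained with MitoTracker Red CMXRos; fluorescence and phase-contrast images taken by laser confocal microscopy.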

C=CCc1ccc(O)c(-c2ccc(OCCCCCc3c4[n+](cc5c(OC)c(OC)ccc35)CCc3cc5c(cc3-4)OCO5)c(CC=C)c2)c1.[I-]
Activity (HepG2 [1]): Active | pIC50 (HepG2 [2]): 5.79 | pIC50 (HT-29): < 5.30 | pIC50 (PANC-1 [3]): 5.48 | Activity (HepG2 [4]): Dose-dependent effect | Activity (HepG2 [5]): inactive | Activity (HepG2 [6]): Active | Activity (HepG2 [7]): Active | Activity (HepG2 [8]): Active | Activity (HepG2 [9]): Active | Activity (HepG2 [10]): 0.57% | Activity (HepG2 [11]): 19.9% | Activity (HepG2 [12]): 0.13% | Activity (HepG2 [13]): 3.51% | Activity (HepG2 [14]): 3.21% | Activity (HepG2 [15]): 3.03% | viability at 1 µM (HepG2 [16]): 93.3% | Activity (HepG2 [17]): Active | Activity (HepG2 [18]): Active | Ratio [19]: 3.7 | Activity (PC-3): Active | Activity (PANC-1 [20]): Active | Activity (A549): Active | Activity (A2780): Active | Activity (HepG2 [21]): Active
